ChEMBL document CHEMBL1137337, “Design, synthesis, and biological evaluation of new cyclic melanotropin peptide analogues selective for the human melanocortin-4 receptor” (J Med Chem, 2006)
Calls of active or inactive are those of the source. The calls are words filed in the database; no cut-off is given here.

What follows are compounds tested against T1, Melanocyte-stimulating hormone receptor (Homo sapiens, UniProt Q01726) (assay: Displacement of [125I]NDP-alphaMSH from human MC1 receptor expressed in HEK293 cells).
Format: cell-based
Outline: (§1)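 Whole-cell competition used transfected HEK293 cells seeded 48 h ahead at 100 000 cells/well. Binding buffer was MEM with 25 mM HEPES pH 7.4, 0.2% BSA, 1 mM 1,10-phenanthroline, leupeptin and bacitracin. Radioactivity was gamma-counted, and IC50 was obtained by nonlinear least-squares fit.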
Target sequence in this assay (Q01726 whole entry): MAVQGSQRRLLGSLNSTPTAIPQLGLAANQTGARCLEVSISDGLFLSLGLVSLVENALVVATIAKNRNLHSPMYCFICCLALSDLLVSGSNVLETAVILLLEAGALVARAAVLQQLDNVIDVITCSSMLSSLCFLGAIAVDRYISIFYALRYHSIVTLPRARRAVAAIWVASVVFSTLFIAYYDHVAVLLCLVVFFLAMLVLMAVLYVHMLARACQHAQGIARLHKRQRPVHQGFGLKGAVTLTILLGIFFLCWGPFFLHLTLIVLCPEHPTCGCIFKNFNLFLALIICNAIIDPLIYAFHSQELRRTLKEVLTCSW

SMILES	IC50 [nM]
CC(=O)N[C@H]1CSSC[C@@H](C(=O)N(CCCCN=C(N)N)C(Cc2c[nH]c3ccccc23)C(N)=O)NC(=O)[C@@H](Cc2ccc3ccccc3c2)NC(=O)[C@H](Cc2c[nH]cn2)NC1=O (stereo in doubt)	> 1000
CC(=O)N[C@H]1CCC(=O)NCCC[C@@H](C(=O)N[C@@H](Cc2c[nH]c3ccccc23)C(N)=O)N(CCCCN=C(N)N)C(=O)[C@@H](Cc2ccccc2)NC(=O)[C@H](Cc2c[nH]cn2)NC1=O	750

What follows are compounds tested against T2, Melanocortin receptor 3 (Homo sapiens, UniProt P41968) (assay: Displacement of [125I]NDP-alphaMSH from human MC3 receptor expressed in HEK293 cells).
Format: cell-based
Outline: as §1

T2 sequence (P41968 whole entry): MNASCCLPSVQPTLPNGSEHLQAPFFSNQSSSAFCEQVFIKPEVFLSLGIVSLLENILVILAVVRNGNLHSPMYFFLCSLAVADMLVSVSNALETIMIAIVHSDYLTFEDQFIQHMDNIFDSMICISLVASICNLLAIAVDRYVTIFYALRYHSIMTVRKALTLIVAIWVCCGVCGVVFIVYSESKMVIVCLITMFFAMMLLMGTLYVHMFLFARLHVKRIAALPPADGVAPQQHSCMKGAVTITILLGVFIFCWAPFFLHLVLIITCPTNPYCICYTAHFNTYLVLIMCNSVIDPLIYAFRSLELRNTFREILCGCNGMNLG

SMILES	IC50 [nM]	Activity
CC(=O)N[C@H]1CSSC[C@@H](C(=O)N(CCCCN=C(N)N)[C@H](Cc2c[nH]c3ccccc23)C(N)=O)NC(=O)[C@@H](Cc2ccccc2)NC(=O)[C@H](Cc2cnc[nH]2)NC1=O	> 1000	
CC(=O)N[C@H]1CSSC[C@@H](C(=O)N(CCCCN=C(N)N)C(Cc2c[nH]c3ccccc23)C(N)=O)NC(=O)[C@@H](Cc2ccc3ccccc3c2)NC(=O)[C@H](Cc2c[nH]cn2)NC1=O (stereo in doubt)		inactive
CC(=O)N[C@H]1CCC(=O)NCCC[C@@H](C(=O)N[C@@H](Cc2c[nH]c3ccccc23)C(N)=O)N(CCCCN=C(N)N)C(=O)[C@@H](Cc2ccccc2)NC(=O)[C@H](Cc2c[nH]cn2)NC1=O	> 1000	

The compounds below were run against T3, Melanocortin receptor 4 (Homo sapiens, UniProt P32245) (assay: Displacement of [125I]NDP-alphaMSH from human MC4 receptor expressed in HEK293 cells).
Format: cell-based
Outline: as §1

T3 sequence (P32245 whole entry): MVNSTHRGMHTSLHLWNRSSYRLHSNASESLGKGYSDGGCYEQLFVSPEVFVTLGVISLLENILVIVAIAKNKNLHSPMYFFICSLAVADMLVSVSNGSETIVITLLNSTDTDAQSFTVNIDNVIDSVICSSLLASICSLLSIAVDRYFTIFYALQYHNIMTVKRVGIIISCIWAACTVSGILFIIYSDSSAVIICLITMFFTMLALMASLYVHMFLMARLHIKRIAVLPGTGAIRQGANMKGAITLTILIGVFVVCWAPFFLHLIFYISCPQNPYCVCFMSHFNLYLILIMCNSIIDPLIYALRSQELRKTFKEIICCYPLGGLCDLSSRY

SMILES	IC50 [nM]	Activity
CC(=O)N[C@H]1CSSC[C@@H](C(=O)N(CCCCN=C(N)N)[C@H](Cc2c[nH]c3ccccc23)C(N)=O)NC(=O)[C@@H](Cc2ccccc2)NC(=O)[C@H](Cc2cnc[nH]2)NC1=O	0.7	
CC(=O)N[C@H]1CSSC[C@@H](C(=O)N(CCCCN=C(N)N)C(Cc2c[nH]c3ccccc23)C(N)=O)NC(=O)[C@@H](Cc2ccc3ccccc3c2)NC(=O)[C@H](Cc2c[nH]cn2)NC1=O (stereo in doubt)		inactive
CC(=O)N[C@H]1CCC(=O)NCCC[C@@H](C(=O)N[C@@H](Cc2c[nH]c3ccccc23)C(N)=O)N(CCCCN=C(N)N)C(=O)[C@@H](Cc2ccccc2)NC(=O)[C@H](Cc2c[nH]cn2)NC1=O	101	

Each compound was assayed against T4, Melanocortin receptor 5 (Homo sapiens, UniProt P33032) (assay: Displacement of [125I]NDP-alphaMSH from human MC5 receptor expressed in HEK293 cells).
Format: cell-based
Outline: as §1

T4 sequence (P33032 whole entry): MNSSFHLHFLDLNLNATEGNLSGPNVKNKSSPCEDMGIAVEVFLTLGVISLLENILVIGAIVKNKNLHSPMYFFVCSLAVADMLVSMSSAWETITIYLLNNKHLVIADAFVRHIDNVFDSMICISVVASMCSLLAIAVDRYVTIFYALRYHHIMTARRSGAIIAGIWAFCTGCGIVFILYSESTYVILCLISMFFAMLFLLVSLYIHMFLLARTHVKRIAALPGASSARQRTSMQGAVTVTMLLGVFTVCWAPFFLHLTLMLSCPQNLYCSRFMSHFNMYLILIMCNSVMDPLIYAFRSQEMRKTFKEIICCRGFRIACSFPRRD

SMILES	IC50 [nM]	Activity
CC(=O)N[C@H]1CSSC[C@@H](C(=O)N(CCCCN=C(N)N)C(Cc2c[nH]c3ccccc23)C(N)=O)NC(=O)[C@@H](Cc2ccc3ccccc3c2)NC(=O)[C@H](Cc2c[nH]cn2)NC1=O (stereo in doubt)	209	
CC(=O)N[C@H]1CCC(=O)NCCC[C@@H](C(=O)N[C@@H](Cc2c[nH]c3ccccc23)C(N)=O)N(CCCCN=C(N)N)C(=O)[C@@H](Cc2ccccc2)NC(=O)[C@H](Cc2c[nH]cn2)NC1=O		inactive

What follows are compounds tested against T2, Melanocortin receptor 3 (assay: Activity at hMC3R transfected in HEK293 cells assessed as intracellular cAMP accumulation).
Format: functional, cell-based
Outline: (§2)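 HEK293 cells stably carrying the human MC receptor were seeded 48 h ahead at 50 000 cells/well. They were preincubated 1 min at 37 °C in EBSS with IBMX, then exposed to peptide at 10⁻¹⁰ to 10⁻⁵ M for 3 min at 37 °C. Ice-cold Tris/EDTA stopped the reaction, and lysates were boiled 15 min. Total cAMP was measured by competitive binding kit, and EC50 was obtained by nonlinear least-squares fit.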

SMILES	Activity
CC(=O)N[C@H]1CSSC[C@@H](C(=O)N(CCCCN=C(N)N)C(Cc2c[nH]c3ccccc23)C(N)=O)NC(=O)[C@@H](Cc2ccc3ccccc3c2)NC(=O)[C@H](Cc2c[nH]cn2)NC1=O (stereo in doubt)	inactive
CC(=O)N[C@H]1CCC(=O)NCCC[C@@H](C(=O)N[C@@H](Cc2c[nH]c3ccccc23)C(N)=O)N(CCCCN=C(N)N)C(=O)[C@@H](Cc2ccccc2)NC(=O)[C@H](Cc2c[nH]cn2)NC1=O	inactive

What follows are compounds tested against T3, Melanocortin receptor 4 (assay: Activity at hMC4R transfected in HEK293 cells assessed as intracellular cAMP accumulation).
Format: functional, cell-based
Outline: as §2

SMILES	EC50 [nM]	Activity
CC(=O)N[C@H]1CSSC[C@@H](C(=O)N(CCCCN=C(N)N)[C@H](Cc2c[nH]c3ccccc23)C(N)=O)NC(=O)[C@@H](Cc2ccccc2)NC(=O)[C@H](Cc2cnc[nH]2)NC1=O	> 1000	
CC(=O)N[C@H]1CSSC[C@@H](C(=O)N(CCCCN=C(N)N)C(Cc2c[nH]c3ccccc23)C(N)=O)NC(=O)[C@@H](Cc2ccc3ccccc3c2)NC(=O)[C@H](Cc2c[nH]cn2)NC1=O (stereo in doubt)		inactive
CC(=O)N[C@H]1CCC(=O)NCCC[C@@H](C(=O)N[C@@H](Cc2c[nH]c3ccccc23)C(N)=O)N(CCCCN=C(N)N)C(=O)[C@@H](Cc2ccccc2)NC(=O)[C@H](Cc2c[nH]cn2)NC1=O	> 1000	

Each compound was assayed against T4, Melanocortin receptor 5 (assay: Activity at hMC5R transfected in HEK293 cells assessed as intracellular cAMP accumulation).
Format: functional, cell-based
Outline: as §2

SMILES	Activity
CC(=O)N[C@H]1CSSC[C@@H](C(=O)N(CCCCN=C(N)N)C(Cc2c[nH]c3ccccc23)C(N)=O)NC(=O)[C@@H](Cc2ccc3ccccc3c2)NC(=O)[C@H](Cc2c[nH]cn2)NC1=O (stereo in doubt)	inactive
CC(=O)N[C@H]1CCC(=O)NCCC[C@@H](C(=O)N[C@@H](Cc2c[nH]c3ccccc23)C(N)=O)N(CCCCN=C(N)N)C(=O)[C@@H](Cc2ccccc2)NC(=O)[C@H](Cc2c[nH]cn2)NC1=O	inactive

Each compound was assayed against T1, Melanocyte-stimulating hormone receptor (assay: Displacement of [125I]NDP-alphaMSH from human MC1 receptor expressed in HEK293 cells relative to MT2).
Format: cell-based
Outline: (§3)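 Binding efficiency was measured in the whole-cell [¹²⁵I]NDP-α-MSH competition assay on receptor-transfected HEK293 cells (30 min, 37 °C). It is expressed as the peptide's maximal percentage specific binding relative to MTII agonist binding, with peptides tested at 10⁻¹⁰ to 10⁻⁵ M.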
Target sequence in this assay (Q01726 whole entry, looked up): as the sequence (Q01726 whole entry) above

SMILES	Activity [%]
CC(=O)N[C@H]1CSSC[C@@H](C(=O)N(CCCCN=C(N)N)C(Cc2c[nH]c3ccccc23)C(N)=O)NC(=O)[C@@H](Cc2ccc3ccccc3c2)NC(=O)[C@H](Cc2c[nH]cn2)NC1=O (stereo in doubt)	< 10
CC(=O)N[C@H]1CCC(=O)NCCC[C@@H](C(=O)N[C@@H](Cc2c[nH]c3ccccc23)C(N)=O)N(CCCCN=C(N)N)C(=O)[C@@H](Cc2ccccc2)NC(=O)[C@H](Cc2c[nH]cn2)NC1=O	< 10

What follows are compounds tested against T2, Melanocortin receptor 3 (assay: Displacement of [125I]NDP-alphaMSH from human MC3 receptor expressed in HEK293 cells relative to MT2).
Format: cell-based
Outline: as §3

SMILES	Activity [%]
CC(=O)N[C@H]1CSSC[C@@H](C(=O)N(CCCCN=C(N)N)C(Cc2c[nH]c3ccccc23)C(N)=O)NC(=O)[C@@H](Cc2ccc3ccccc3c2)NC(=O)[C@H](Cc2c[nH]cn2)NC1=O (stereo in doubt)	0
CC(=O)N[C@H]1CCC(=O)NCCC[C@@H](C(=O)N[C@@H](Cc2c[nH]c3ccccc23)C(N)=O)N(CCCCN=C(N)N)C(=O)[C@@H](Cc2ccccc2)NC(=O)[C@H](Cc2c[nH]cn2)NC1=O	50

These compounds were tested against T3, Melanocortin receptor 4 (assay: Displacement of [125I]NDP-alphaMSH from human MC4 receptor expressed in HEK293 cells relative to MT2).
Format: cell-based
Outline: as §3

SMILES	Activity [%]
CC(=O)N[C@H]1CSSC[C@@H](C(=O)N(CCCCN=C(N)N)C(Cc2c[nH]c3ccccc23)C(N)=O)NC(=O)[C@@H](Cc2ccc3ccccc3c2)NC(=O)[C@H](Cc2c[nH]cn2)NC1=O (stereo in doubt)	0
CC(=O)N[C@H]1CCC(=O)NCCC[C@@H](C(=O)N[C@@H](Cc2c[nH]c3ccccc23)C(N)=O)N(CCCCN=C(N)N)C(=O)[C@@H](Cc2ccccc2)NC(=O)[C@H](Cc2c[nH]cn2)NC1=O	50

Each compound was assayed against T4, Melanocortin receptor 5 (assay: Displacement of [125I]NDP-alphaMSH from human MC5 receptor expressed in HEK293 cells relative to MT2).
Format: cell-based
Outline: as §3

SMILES	Activity [%]
CC(=O)N[C@H]1CSSC[C@@H](C(=O)N(CCCCN=C(N)N)C(Cc2c[nH]c3ccccc23)C(N)=O)NC(=O)[C@@H](Cc2ccc3ccccc3c2)NC(=O)[C@H](Cc2c[nH]cn2)NC1=O (stereo in doubt)	< 10
CC(=O)N[C@H]1CCC(=O)NCCC[C@@H](C(=O)N[C@@H](Cc2c[nH]c3ccccc23)C(N)=O)N(CCCCN=C(N)N)C(=O)[C@@H](Cc2ccccc2)NC(=O)[C@H](Cc2c[nH]cn2)NC1=O	0

The compounds below were run against T1, Melanocyte-stimulating hormone receptor (assay: Activity at hMC1R transfected in HEK293 cells assessed as intracellular cAMP accumulation relative to MT2).
Format: functional, cell-based
Design: concentration or dose not given beside the values
Target sequence in this assay (Q01726 whole entry, looked up): as the sequence (Q01726 whole entry) above

SMILES	Activity [%]
CC(=O)N[C@H]1CSSC[C@@H](C(=O)N(CCCCN=C(N)N)C(Cc2c[nH]c3ccccc23)C(N)=O)NC(=O)[C@@H](Cc2ccc3ccccc3c2)NC(=O)[C@H](Cc2c[nH]cn2)NC1=O (stereo in doubt)	0
CC(=O)N[C@H]1CCC(=O)NCCC[C@@H](C(=O)N[C@@H](Cc2c[nH]c3ccccc23)C(N)=O)N(CCCCN=C(N)N)C(=O)[C@@H](Cc2ccccc2)NC(=O)[C@H](Cc2c[nH]cn2)NC1=O	0

What follows are compounds tested against T2, Melanocortin receptor 3 (assay: Activity at hMC3R transfected in HEK293 cells assessed as intracellular cAMP accumulation relative to MT2).
Format: functional, cell-based
Design: concentration or dose not given beside the values

SMILES	Activity [%]
CC(=O)N[C@H]1CSSC[C@@H](C(=O)N(CCCCN=C(N)N)C(Cc2c[nH]c3ccccc23)C(N)=O)NC(=O)[C@@H](Cc2ccc3ccccc3c2)NC(=O)[C@H](Cc2c[nH]cn2)NC1=O (stereo in doubt)	0
CC(=O)N[C@H]1CCC(=O)NCCC[C@@H](C(=O)N[C@@H](Cc2c[nH]c3ccccc23)C(N)=O)N(CCCCN=C(N)N)C(=O)[C@@H](Cc2ccccc2)NC(=O)[C@H](Cc2c[nH]cn2)NC1=O	0

What follows are compounds tested against T3, Melanocortin receptor 4 (assay: Activity at hMC4R transfected in HEK293 cells assessed as intracellular cAMP accumulation relative to MT2).
Format: functional, cell-based
Design: concentration or dose not given beside the values

SMILES	Activity [%]
CC(=O)N[C@H]1CSSC[C@@H](C(=O)N(CCCCN=C(N)N)C(Cc2c[nH]c3ccccc23)C(N)=O)NC(=O)[C@@H](Cc2ccc3ccccc3c2)NC(=O)[C@H](Cc2c[nH]cn2)NC1=O (stereo in doubt)	0
CC(=O)N[C@H]1CCC(=O)NCCC[C@@H](C(=O)N[C@@H](Cc2c[nH]c3ccccc23)C(N)=O)N(CCCCN=C(N)N)C(=O)[C@@H](Cc2ccccc2)NC(=O)[C@H](Cc2c[nH]cn2)NC1=O	< 10

What follows are compounds tested against T4, Melanocortin receptor 5 (assay: Activity at hMC5R transfected in HEK293 cells assessed as intracellular cAMP accumulation relative to MT2).
Format: functional, cell-based

SMILES	Activity [%]
CC(=O)N[C@H]1CSSC[C@@H](C(=O)N(CCCCN=C(N)N)C(Cc2c[nH]c3ccccc23)C(N)=O)NC(=O)[C@@H](Cc2ccc3ccccc3c2)NC(=O)[C@H](Cc2c[nH]cn2)NC1=O (stereo in doubt)	0
CC(=O)N[C@H]1CCC(=O)NCCC[C@@H](C(=O)N[C@@H](Cc2c[nH]c3ccccc23)C(N)=O)N(CCCCN=C(N)N)C(=O)[C@@H](Cc2ccccc2)NC(=O)[C@H](Cc2c[nH]cn2)NC1=O	0
